Assay results reported in ChEMBL document CHEMBL3124926, “Identification of highly efficacious glucocorticoid receptor agonists with a potential for reduced clinical bone side effects” (J Med Chem, 2014).

Legend:
[1] = biological target: T1, Glucocorticoid receptor (Homo sapiens) (UniProt P04150); test: Agonist activity at glucocorticoid receptor in human […] cells assessed as suppression of vitamin D-induced osteocalcin production at 2 uM after 48 hrs by Gla-type osteocalcin ELISA relative to dexomethasone; assay type: cell-based
T1 sequence (whole entry): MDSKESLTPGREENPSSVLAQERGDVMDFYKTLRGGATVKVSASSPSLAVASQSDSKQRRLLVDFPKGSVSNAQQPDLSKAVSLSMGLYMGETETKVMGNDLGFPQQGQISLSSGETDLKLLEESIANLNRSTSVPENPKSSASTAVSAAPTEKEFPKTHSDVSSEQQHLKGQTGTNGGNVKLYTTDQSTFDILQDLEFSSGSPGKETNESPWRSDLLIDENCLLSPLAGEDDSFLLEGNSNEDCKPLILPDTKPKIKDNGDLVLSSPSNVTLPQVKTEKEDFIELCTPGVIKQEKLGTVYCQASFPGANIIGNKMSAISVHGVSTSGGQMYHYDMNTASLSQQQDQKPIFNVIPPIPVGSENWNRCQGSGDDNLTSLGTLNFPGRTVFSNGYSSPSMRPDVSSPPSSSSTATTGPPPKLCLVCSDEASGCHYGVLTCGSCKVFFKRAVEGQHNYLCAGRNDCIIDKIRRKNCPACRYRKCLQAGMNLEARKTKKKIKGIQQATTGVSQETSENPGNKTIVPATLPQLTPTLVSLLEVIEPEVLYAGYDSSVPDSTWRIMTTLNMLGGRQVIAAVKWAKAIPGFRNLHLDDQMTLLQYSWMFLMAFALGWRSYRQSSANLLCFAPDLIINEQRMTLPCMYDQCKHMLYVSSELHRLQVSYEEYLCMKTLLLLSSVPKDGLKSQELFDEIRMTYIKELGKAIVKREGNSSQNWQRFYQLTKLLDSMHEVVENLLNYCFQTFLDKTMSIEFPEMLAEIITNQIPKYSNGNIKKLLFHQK
Summary of the method: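 MG-63 human osteosarcoma cells plated at 20000/well in DMEM/F-12 with 1% charcoal-filtered FBS and 10 μg/mL vitamin C. Medium refreshed next day, then vitamin D (10 nM final) added with compound (2 × 10−6 to 10−10 M), duplicates. Incubated 48 h at 37 °C; supernatant osteocalcin measured by Gla-type ELISA. Vitamin D-only wells = 100%. Max efficacy at 2 μM is relative to dexamethasone (100%).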

Glucocorticoid receptor [2] = biological target: T2, Glucocorticoid receptor (Homo sapiens, UniProt P04150); test: Transrepression activity at glucocorticoid receptor in human fibroblasts assessed as inhibition of IL-1-induced IL-6 production after 18 to 24 hrs
T2 sequence (P04150 whole entry): T1 sequence (whole entry)
Summary of the method: (§1)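 Human foreskin fibroblasts grown in Iscove's medium with 10% charcoal/dextran-treated FBS, plated at 20000/well two days before. Medium replaced, then compound (0.4% DMSO final) and recombinant human IL-1 (1 ng/mL final) added. 18–24 h at 37 °C; IL-6 in medium quantified by electrochemiluminescence, DELFIA or ELISA. IC50 by four-parameter fit of duplicate 11-point curves. Efficacy relative to dexamethasone (100%); top concentration 2 μM.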

Progesterone receptor = biological target: T3, Progesterone receptor (Homo sapiens, UniProt P06401); test: Competitive binding affinity to progesterone receptor (unknown origin) expressed in baculovirus-infected cell system after 1 hr by fluorescence polarization assay in presence of tetramethylrhodamine-labeled RU-486
T3 sequence (P06401 whole entry): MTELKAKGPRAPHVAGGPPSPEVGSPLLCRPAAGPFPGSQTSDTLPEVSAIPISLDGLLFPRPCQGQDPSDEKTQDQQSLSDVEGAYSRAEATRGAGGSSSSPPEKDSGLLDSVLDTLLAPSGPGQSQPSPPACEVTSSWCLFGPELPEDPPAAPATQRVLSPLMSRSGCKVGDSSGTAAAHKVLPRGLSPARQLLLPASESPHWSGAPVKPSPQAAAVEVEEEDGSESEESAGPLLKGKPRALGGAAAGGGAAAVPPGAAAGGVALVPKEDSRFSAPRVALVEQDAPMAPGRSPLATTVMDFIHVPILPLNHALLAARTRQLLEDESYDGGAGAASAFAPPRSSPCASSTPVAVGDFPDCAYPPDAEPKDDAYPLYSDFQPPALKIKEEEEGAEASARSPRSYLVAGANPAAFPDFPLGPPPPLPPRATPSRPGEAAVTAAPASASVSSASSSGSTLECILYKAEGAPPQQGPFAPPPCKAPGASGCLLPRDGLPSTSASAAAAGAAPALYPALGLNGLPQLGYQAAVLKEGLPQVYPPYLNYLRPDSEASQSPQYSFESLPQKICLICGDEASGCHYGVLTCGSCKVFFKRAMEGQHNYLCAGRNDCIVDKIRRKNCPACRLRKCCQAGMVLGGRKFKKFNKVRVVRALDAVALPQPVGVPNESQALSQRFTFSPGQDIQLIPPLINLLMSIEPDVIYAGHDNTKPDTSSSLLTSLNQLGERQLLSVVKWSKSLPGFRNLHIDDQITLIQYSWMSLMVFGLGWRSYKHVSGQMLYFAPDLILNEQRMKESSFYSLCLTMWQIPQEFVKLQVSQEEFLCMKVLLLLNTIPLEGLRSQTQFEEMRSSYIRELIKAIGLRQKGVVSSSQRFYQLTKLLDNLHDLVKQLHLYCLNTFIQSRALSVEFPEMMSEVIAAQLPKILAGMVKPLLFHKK
Summary of the method: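 PR from lysate of insect cells infected with receptor baculovirus alone, diluted 13-fold. Probe 5 nM tetramethylrhodamine-labeled RU-486 in pH 7.4 TES/KCl/molybdate buffer with 1% DMSO. 1 h at room temperature in the dark, then fluorescence polarization (ex 550/em 580 nm). Background set with 2 μM RU-486. IC50 from duplicate 11-point curves, four-parameter logistic fit, mean of at least two determinations.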

Glucocorticoid receptor [3] = biological target: T2, Glucocorticoid receptor; test: Competitive binding affinity to glucocorticoid receptor (unknown origin) expressed in baculovirus-infected cell system after 1 hr by fluorescence polarization assay in presence of tetramethylrhodamine-labeled dexamethasone
Summary of the method: (§2)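 Lysates of baculovirus-infected insect cells co-expressing receptor with HSP-70, HSP-90 and p23 (GR diluted 300-fold, MR 17-fold). Probe 5 nM tetramethylrhodamine-dexamethasone in TES/KCl/molybdate/EDTA/CHAPS/glycerol/DTT buffer, pH 7.4, 1% DMSO. 1 h at room temperature in the dark; fluorescence polarization read (ex 550/em 580 nm). Background set with 2 μM dexamethasone. IC50 from duplicate 11-point curves, four-parameter fit, mean of at least two determinations.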

[4] = biological target: T1, Glucocorticoid receptor (Homo sapiens); test: Transrepression activity at glucocorticoid receptor in human fibroblasts assessed as inhibition of IL-1-induced IL-6 production at 2 uM after 18 to 24 hrs relative to dexomethasone; summary of the method: as §1
[5] = biological target: T4, Mineralocorticoid receptor (Homo sapiens, UniProt P08235); test: Competitive binding affinity to mineralocorticoid receptor (unknown origin) expressed in baculovirus-infected cell system after 1 hr by fluorescence polarization assay in presence of tetramethylrhodamine-labeled dexamethasone; summary of the method: as §2
T4 sequence (P08235 whole entry): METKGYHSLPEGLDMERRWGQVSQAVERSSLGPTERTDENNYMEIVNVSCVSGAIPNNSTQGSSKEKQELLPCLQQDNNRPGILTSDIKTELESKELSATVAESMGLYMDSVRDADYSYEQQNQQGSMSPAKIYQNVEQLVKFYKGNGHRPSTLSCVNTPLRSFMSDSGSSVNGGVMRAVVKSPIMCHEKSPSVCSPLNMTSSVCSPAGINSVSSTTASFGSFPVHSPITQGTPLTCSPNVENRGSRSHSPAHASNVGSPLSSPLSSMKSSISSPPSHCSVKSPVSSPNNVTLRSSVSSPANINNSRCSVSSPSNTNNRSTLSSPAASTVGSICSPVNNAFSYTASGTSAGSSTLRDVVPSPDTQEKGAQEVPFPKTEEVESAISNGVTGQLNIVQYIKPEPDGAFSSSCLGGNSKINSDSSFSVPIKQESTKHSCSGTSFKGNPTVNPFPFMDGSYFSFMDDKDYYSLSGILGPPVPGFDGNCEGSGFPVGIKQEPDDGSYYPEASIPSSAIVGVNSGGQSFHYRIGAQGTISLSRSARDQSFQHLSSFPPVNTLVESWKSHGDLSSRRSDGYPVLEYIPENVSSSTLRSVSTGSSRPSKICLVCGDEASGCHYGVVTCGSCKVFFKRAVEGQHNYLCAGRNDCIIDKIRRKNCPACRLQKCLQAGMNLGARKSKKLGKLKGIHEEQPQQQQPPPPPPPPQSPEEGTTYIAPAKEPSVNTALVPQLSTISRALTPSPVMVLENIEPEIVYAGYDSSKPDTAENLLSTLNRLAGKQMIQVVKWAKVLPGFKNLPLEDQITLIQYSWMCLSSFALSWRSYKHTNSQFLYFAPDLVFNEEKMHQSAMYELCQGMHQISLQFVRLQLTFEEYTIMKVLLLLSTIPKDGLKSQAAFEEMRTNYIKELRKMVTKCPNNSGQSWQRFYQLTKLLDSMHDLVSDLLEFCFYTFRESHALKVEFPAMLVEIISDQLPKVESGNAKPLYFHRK

[6] = biological target: T1, Glucocorticoid receptor (Homo sapiens); test: Agonist activity at glucocorticoid receptor in human HeLa cells transfected with luciferase gene linked to MMTV promoter assessed as induction of luciferase transactivation activity at 2 uM after 6 hrs by luminescence assay; assay type: cell-based
Summary of the method: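 HeLa cells stably carrying an MMTV-luciferase construct, plated the day before at 25000/well in DMEM with 3% FBS. Medium replaced, then compound added (0.2% DMSO final); 1 μM dexamethasone wells = 100% induction, vehicle = background. Incubated 6 h at 37 °C, 5% CO2. Luminescence read after lysis; activation expressed as % of positive control. Top concentration 2 μM.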

Compound	Emax [1]	IC50 (Glucocorticoid receptor [2])	IC50 (Progesterone receptor)	IC50 (Glucocorticoid receptor [3])	Emax [4]	IC50 [5]	Emax [6]
COc1ccc(-c2cncnc2)cc1C(C)(C)C[C@@](O)(Cc1cc2ccncc2[nH]1)C(F)(F)F	45%	–	–	–	–	–	–
CC(C)(CC(O)(Cc1cc2ncncc2[nH]1)C(F)(F)F)c1ccccc1S(C)(=O)=O (racemic)	43%	21 nM	> 2000 nM	24 nM	92%	> 2000 nM	–
COc1ccc(F)cc1C(C)(C)CC(O)(Cc1cc2cncnc2[nH]1)C(F)(F)F (racemic)	–	10 nM	1450 nM	4 nM	82%	160 nM	–
Cc1ccc(F)cc1C(C)(C)CC(O)(Cc1cc2nc(N3CCCC3)ncc2[nH]1)C(F)(F)F (racemic)	–	130 nM	> 2000 nM	18 nM	76%	> 2000 nM	–
Cc1ccc(F)cc1C(C)(C)CC(O)(Cc1cc2nc(-c3ccccc3)cnc2[nH]1)C(F)(F)F (configuration not stated)	–	170 nM	> 2000 nM	11 nM	82%	> 2000 nM	–
Cc1ccc(F)cc1C(C)(C)CC(O)(Cc1cc2cnncc2[nH]1)C(F)(F)F (racemic)	81%	5 nM	490 nM	3 nM	–	83 nM	–
Cc1ccc(F)cc1C(C)(C)CC(O)(Cc1cc2nccnc2[nH]1)C(F)(F)F (racemic)	–	> 2000 nM	> 2000 nM	57 nM	–	> 2000 nM	–
CC(C)(CC(O)(Cc1cc2ncncc2[nH]1)C(F)(F)F)c1cc(F)ccc1O (racemic)	42%	11 nM	> 2000 nM	7 nM	–	1150 nM	–
Cc1ccc(F)cc1C(C)(C)CC(O)(Cc1cc2nc(N3CCOCC3)ncc2[nH]1)C(F)(F)F (racemic)	–	15 nM	1400 nM	5 nM	84%	170 nM	–
Cc1ccc(F)cc1C(C)(C)CC(O)(Cc1cc2nc(C(C)C)ncc2[nH]1)C(F)(F)F (racemic)	–	560 nM	> 2000 nM	26 nM	50%	> 2000 nM	–
CC(C)(CC(O)(Cc1cc2ncncc2[nH]1)C(F)(F)F)c1cccc(S(C)(=O)=O)c1 (racemic)	–	–	> 2000 nM	840 nM	–	> 2000 nM	–
Cc1ccccc1C(C)(C)CC(O)(Cc1cc2ncncc2[nH]1)C(F)(F)F (racemic)	–	44 nM	> 2000 nM	13 nM	69%	1100 nM	–
CC(C)(CC(O)(Cc1cc2ncncc2[nH]1)C(F)(F)F)c1cc(F)cc2c1OCC2 (racemic)	26%	24 nM	1400 nM	7 nM	78%	1300 nM	–
COc1ccc(F)cc1C(C)(C)CC(O)(Cc1cc2ncncc2[nH]1)C(F)(F)F (racemic)	–	21 nM	> 2000 nM	9 nM	85%	> 2000 nM	5%
CC(C)(C[C@@](O)(Cc1cc2ccncc2[nH]1)C(F)(F)F)c1cc(F)ccc1O	68%	–	–	–	–	–	–
